In paper PMC8246815 (Clinical Pharmacology in Drug Development, 2020):
Like-named read-outs stand apart in the source and are kept apart here. Values belong to the compound of their own block, whether it stands above or below them.

Key:
[1] = Study AUS-SD-809-CTP-07 part 2: single and repeated; format: in vivo, human; conditions: for α-HTBZ Cmin / (α+β)-HTBZ Cmin / β-HTBZ Cmin: steady state, mean (CV%); for α-HTBZ Cmin: 0-12 h; for Linear regression model slope (zero intercept) / Power regression model α (parameter = α × dose^β) / Power regression model β (exponent of dose): deutetrabenazine fed
Method in brief: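 Two groups of 12 healthy subjects over 20 days; the second group dosed ≥7 days after the first. Test compound given at 7.5, 15 and 22.5 mg after a standard meal; non-deuterated reference 25 mg fasted. Single doses on days 1 and 4, ≥72 h apart, with full plasma profiles. Dosing every 12 h from day 7 for 3.5 days, with predose troughs used to confirm steady state. Cmin taken as the minimum over 0–12 h. Power (parameter = α × dose^β) and zero-intercept linear regressions fitted to single-dose AUCinf, steady-state AUC0-12 and Cmax.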

[2] = format: in vivo, human; conditions: for Total (α+β)-HTBZ AUC0-t / Total (α+β)-HTBZ AUCinf / Total (α+β)-HTBZ Cmax / Total (α+β)-HTBZ T1/2 / α-HTBZ AUC0-t / α-HTBZ AUCinf / α-HTBZ Cmax / β-HTBZ AUC0-t / β-HTBZ AUCinf / β-HTBZ Cmax / β-HTBZ T1/2 / Total (α+β)-HTBZ Tmax / α-HTBZ Tmax / β-HTBZ Tmax: deutetrabenazine 15 mg single dose; for Total (α+β)-HTBZ AUC0-t / Total (α+β)-HTBZ AUCinf / Total (α+β)-HTBZ Cmax / Total (α+β)-HTBZ T1/2 / α-HTBZ AUC0-t / α-HTBZ AUCinf / α-HTBZ Cmax / β-HTBZ AUC0-t / β-HTBZ AUCinf / β-HTBZ Cmax / β-HTBZ T1/2: mean (CV%); for Total (α+β)-HTBZ Tmax / α-HTBZ Tmax / β-HTBZ Tmax: median (range); for Plasma concentrations of the parent compound: single administration of 15 mg deutetrabenazine or 25 mg tetrabenazine tablets, LLOQ 0.100 ng/mL
Method in brief: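 Randomised crossover in 25 healthy subjects, five periods over 17 days, all in clinic. Single oral dose: 15 mg of each of two test-compound tablet formulations, fed or fasted, or 25 mg non-deuterated reference fasted. Fasted means an overnight fast of ≥10 h; fed means an FDA-definition high-fat (50% calories), 800–1000 calorie meal. Plasma dihydro metabolites sampled predose and over 72 h; values below LLOQ set to LLOQ where flanked by measurable ones. Non-compartmental AUC and Cmax; ANOVA on ln values (subject, period, treatment); back-transformed geometric mean ratios with 90% CI.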

[3] = system: chorea associated with Huntington's disease; conditions: cited from earlier work
[4] = format: in vivo, human
Method in brief: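 Healthy subjects given 18 mg test compound after a standard meal or after a high-fat meal. For the dose-proportionality arms, doses of 6, 12, 18 and 24 mg were given with a standard meal and compared as dose-normalised parameters. Plasma dihydro metabolites analysed by non-compartmental Cmax, AUC0-t and AUCinf. ANOVA on ln values; geometric mean ratios with 90% CI, back-transformed.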

[5] = Safety assessments, study AUS-SD-809-CTP-07; format: in vivo, human; conditions: for Serious AEs: healthy volunteers; for Laboratory parameters, vital signs and physical examination: single or multiple doses
Method in brief: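 Healthy subjects, single 15 mg dose in part 1 and single or repeated 7.5–22.5 mg doses in part 2. Adverse-event monitoring, physical examination, vital signs, standard 12-lead ECG, PHQ-9, C-SSRS and laboratory tests repeated throughout, including 72 h after each dose in part 1. For preliminary QTc assessment, triplicate digital 12-lead ECGs recorded on part 2 dosing days 1 and 4.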

tardive dyskinesia = conditions: cited from earlier work
VMAT2 = conditions: cited from earlier work
[6] = system: chorea in patients with HD; conditions: 12 weeks; cited from earlier work
[7] = deutetrabenazine 7.5 mg twice daily fed
[8] = deutetrabenazine 15 mg twice daily fed
[9] = deutetrabenazine 22.5 mg twice daily fed
[10] = total (α+β)-HTBZ AUC0-12 (steady state)
[11] = total (α+β)-HTBZ AUCinf (single dose)
[12] = LS geometric mean ratio deutetrabenazine 15 mg fed / tetrabenazine 25 mg fasted
[13] = deutetrabenazine 15 mg high-fat/high-calorie meal versus fasted
[14] = deutetrabenazine 15 mg, high-fat/high-calorie meal
[15] = deutetrabenazine 18 mg high-fat/high-calorie meal versus standard meal
[16] = deutetrabenazine 18 mg, high-fat/high-calorie meal
[17] = deutetrabenazine 18 mg, standard meal

α-HTBZ Cmin [1, 7]: 7.2 (41) ng/mL | (α+β)-HTBZ Cmin [1, 7]: 10.1 (48) ng/mL | β-HTBZ Cmin [1, 7]: 2.8 (71) ng/mL | α-HTBZ Cmin [1, 8]: 15.6 (37) ng/mL | (α+β)-HTBZ Cmin [1, 8]: 21.1 (41) ng/mL | β-HTBZ Cmin [1, 8]: 5.5 (54) ng/mL | α-HTBZ Cmin [1, 9]: 26.3 (40) ng/mL | (α+β)-HTBZ Cmin [1, 9]: 39.5 (59) ng/mL | β-HTBZ Cmin [1, 9]: 13.1 (102) ng/mL | Exposure to β-HTBZ relative to α-HTBZ ([1]; single-dose and repeated deutetrabenazine administration): approximately one‐third | Linear regression model slope (zero intercept) [1, 10]: 32.4 | Power regression model α (parameter = α × dose^β) [1, 10]: 17.8 | Power regression model β (exponent of dose) [1, 10]: 1.2 | Linear regression model slope (zero intercept) [1, 11]: 26.9 | Power regression model α (parameter = α × dose^β) [1, 11]: 17.0 | Power regression model β (exponent of dose) [1, 11]: 1.1 | Total (α+β)-HTBZ AUC0-t % ratio (90%CI) [2, 12]: 126.6 (115.8‐138.4) % | Total (α+β)-HTBZ AUCinf % ratio (90%CI) [2, 12]: 127.7 (116.7‐139.6) % | Total (α+β)-HTBZ Cmax % ratio (90%CI) [2, 12]: 51.4 (46.0‐57.4) % | α-HTBZ AUCinf % ratio (90%CI) [2, 12]: 129.7 (118.1‐142.5) % | α-HTBZ Cmax % ratio (90%CI) [2, 12]: 49.3 (44.5‐54.7) % | β-HTBZ AUC0-t % ratio (90%CI) [2, 12]: 117.0 (104.5‐131.1) % | β-HTBZ AUCinf % ratio (90%CI) [2, 12]: 119.9 (105.5‐136.2) % | β-HTBZ Cmax % ratio (90%CI) [2, 12]: 55.3 (47.7‐64.2) % | Increase of AUCinf of (α+β)-HTBZ with food ([2]; deutetrabenazine 15 mg high-fat meal vs fasted): about 11% | Total (α+β)-HTBZ AUC0-t % ratio [2, 13]: 111.5% | Total (α+β)-HTBZ AUCinf % ratio [2, 13]: 110.6% | Total (α+β)-HTBZ Cmax % ratio [2, 13]: 149.7% | Total (α+β)-HTBZ T1/2 % ratio [2, 13]: 75.3% | Total (α+β)-HTBZ AUC0-t ([2]; fasted): 263 (45) ng·h/mL | Total (α+β)-HTBZ AUCinf ([2]; fasted): 273 (45) ng·h/mL | Total (α+β)-HTBZ Cmax ([2]; fasted): 22.5 (36) ng/mL | Total (α+β)-HTBZ T1/2 ([2]; fasted): 9.4 (25) h | α-HTBZ AUC0-t ([2]; fasted): 185 (25) ng·h/mL | α-HTBZ AUCinf ([2]; fasted): 196 (24) ng·h/mL | α-HTBZ Cmax ([2]; fasted): 14.2(34) ng/mL | β-HTBZ AUC0-t ([2]; fasted): 74.2 (108) ng·h/mL | β-HTBZ AUCinf ([2]; fasted): 81.4 (105) ng·h/mL | β-HTBZ Cmax ([2]; fasted): 8.43 (48) ng/mL | β-HTBZ T1/2 ([2]; fasted): 6.6 (56) h | Total (α+β)-HTBZ Tmax ([2]; fasted): 2.3 (1.0‐8.0) h | α-HTBZ Tmax ([2]; fasted): 2.5 (1.0‐8.0) h | β-HTBZ Tmax ([2]; fasted): 2.5 (1.0‐8.0) h | Total (α+β)-HTBZ AUC0-t ([2]; fed (high-fat meal)): 296 (48) ng·h/mL | Total (α+β)-HTBZ AUCinf ([2]; fed (high-fat meal)): 305 (46) ng·h/mL | Total (α+β)-HTBZ Cmax ([2]; fed (high-fat meal)): 33.3 (33) ng/mL | Total (α+β)-HTBZ T1/2 ([2]; fed (high-fat meal)): 7.0 (23) h | α-HTBZ AUC0-t ([2]; fed (high-fat meal)): 207 (30) ng·h/mL | α-HTBZ AUCinf ([2]; fed (high-fat meal)): 217 (29) ng·h/mL | α-HTBZ Cmax ([2]; fed (high-fat meal)): 20.8 (27) ng/mL | β-HTBZ AUC0-t ([2]; fed (high-fat meal)): 85.6 (102) ng·h/mL | β-HTBZ AUCinf ([2]; fed (high-fat meal)): 102 (92) ng·h/mL | β-HTBZ Cmax ([2]; fed (high-fat meal)): 12.7 (50) ng/mL | β-HTBZ T1/2 ([2]; fed (high-fat meal)): 4.6 (63) h | Total (α+β)-HTBZ Tmax ([2]; fed (high-fat meal)): 6.0 (1.5‐8.0) h | α-HTBZ Tmax ([2]; fed (high-fat meal)): 6.0 (1.0‐8.0) h | β-HTBZ Tmax ([2]; fed (high-fat meal)): 6.0 (1.5‐8.0) h | Total (α+β)-HTBZ AUC0-t, LS mean ([2]; deutetrabenazine 15 mg, fasted): 244.6 ng·h/mL | Total (α+β)-HTBZ AUCinf, LS mean ([2]; deutetrabenazine 15 mg, fasted): 254.9 ng·h/mL | Total (α+β)-HTBZ Cmax, LS mean ([2]; deutetrabenazine 15 mg, fasted): 21.2 ng/mL | Total (α+β)-HTBZ AUC0-t, LS mean [2, 14]: 272.8 ng·h/mL | Total (α+β)-HTBZ AUCinf, LS mean [2, 14]: 282.0 ng·h/mL | Total (α+β)-HTBZ Cmax, LS mean [2, 14]: 31.7 ng/mL | Total (α+β)-HTBZ T1/2, LS mean [2, 14]: 6.8 h | Effect of food on exposure to total (α+β)-HTBZ, as measured by AUC ([2]; deutetrabenazine fed vs fasted): no effect | Plasma concentrations of the parent compound [2]: near or at the LLOQ | Total (α+β)-HTBZ AUC0-t % ratio [4, 15]: 107.0% | Total (α+β)-HTBZ AUCinf % ratio [4, 15]: 106.4% | Total (α+β)-HTBZ Cmax % ratio [4, 15]: 104.2% | Total (α+β)-HTBZ T1/2 % ratio [4, 15]: 101.8% | Total (α+β)-HTBZ AUC0-t, LS mean [4, 16]: 408 ng·h/mL | Total (α+β)-HTBZ AUCinf, LS mean [4, 16]: 419 ng·h/mL | Total (α+β)-HTBZ Cmax, LS mean [4, 16]: 48.4 ng/mL | Total (α+β)-HTBZ AUC0-t, LS mean [4, 17]: 382 ng·h/mL | Total (α+β)-HTBZ AUCinf, LS mean [4, 17]: 394 ng·h/mL | Total (α+β)-HTBZ Cmax, LS mean [4, 17]: 46.5 ng/mL | Total (α+β)-HTBZ T1/2, LS mean [4, 17]: 9.7 h
Compound: [2H]C([2H])([2H])Oc1cc2c(cc1OC([2H])([2H])[2H])C1CC(=O)C(CC(C)C)CN1CC2 (stereo not shown) [Deutetrabenazine]
Mean difference in total maximal chorea score compared with placebo treatment [3]: −2.5 unit | Mean Unified Huntington's Disease Rating Scale total maximal chorea score ([3]; weeks 9-12, twice a day, baseline 12.1): 7.7 | Serious AEs [5]: No serious AEs | Most frequent AEs reported as possibly drug related ([5]; in vivo): Somnolence and headache | Subjects with change from predose in QTc of >30 milliseconds ([5]; in vivo): No subject | Subjects with postdose QTc > 450 milliseconds ([5]; in vivo): No subject | Tolerability ([5]; single 15 mg (part 1) and single/repeated 7.5-22.5 mg (part 2)): well tolerated | Laboratory parameters, vital signs and physical examination [5]: no clinically significant abnormalities | Change in the Abnormal Involuntary Movement Scale scores (tardive dyskinesia): significantly reduced TD

Compound: α‐dihydrotetrabenazine [α‐HTBZ]
Inhibition of VMAT2 (VMAT2): potent inhibitors

Compound: COc1cc2c(cc1OC)[C@H]1C[C@H](O)[C@H](CC(C)C)CN1CC2 [β‐HTBZ, β‐dihydrotetrabenazine]
Inhibition of VMAT2 (VMAT2): potent inhibitors

Plasma concentrations of the parent compound [2]: near or at the LLOQ
Compound: COc1cc2c(cc1OC)C1CC(=O)C(CC(C)C)CN1CC2 (stereo not shown) [Tetrabenazine, reference compound]
Chorea severity compared with placebo-treated patients [6]: significantly reduced chorea severity | Serious AEs [5]: One serious AE of vessel puncture‐site reaction | Subjects with change from predose in QTc of >30 milliseconds ([5]; in vivo): No subject | Subjects with postdose QTc > 450 milliseconds ([5]; in vivo): No subject | Laboratory parameters, vital signs and physical examination [5]: no clinically significant abnormalities
